The test system of one data set is A549. Put plainly: Cytotoxicity against human A549 cells by MTT assay. It is filed as functional, cell-based.
For a further data set, the system named is HepG2. Put plainly: Cytotoxicity against human HepG2 cells by MTT assay. It is filed as functional, cell-based.
The subject of another data set is MDA-MB-231. Put plainly: Cytotoxicity against human MDA-MB-231 cells by MTT assay. The class given is functional, cell-based.
The nature of data set [1]: Selectivity index, ratio of CC50 for human HuH7 cells to EC50 for DENV2 infected in human HuH7 cells. The class given is toxicity, cell-based. As to conditions: read-out: Ratio CC50/EC50; call rule not given here.
Another data set concerns dengue virus type 2. The experiment in a line: Antiviral activity against DENV2 infected in human HuH7 cells. The class given is functional, organism-based. Particulars: Huh-7.
Data set [2] relates to Neutrophil. Put plainly: Antiinflammatory activity in human neutrophils assessed as inhibition of fMLP/CB-induced elastase release preincubated for 5 mins followed by fMLP/CB stimulation and measured for 10 mins using MeO-Suc-Ala-Ala-Pro-Val-p-nitroanilide as substrate. The class given is functional, cell-based. A digest of the protocol: (§1)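 Human neutrophils stimulated with fMLF. For the superoxide read-out, cells were equilibrated in ferricytochrome c at 0.6 mg/mL. Other steps for superoxide generation and elastase release followed an earlier published protocol. Values are means ± SEM, n = 3 or 4.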

The subject of data set [3] is Neutrophil. Put plainly: Antiinflammatory activity in human neutrophils assessed as inhibition of fMLP/CB-induced superoxide anion generation preincubated for 5 mins followed by cytochalasin B/fMLP addition for 3 mins by superoxide dismutase inhibitable reduction of ferricytochrome c based assay. The class given is functional, cell-based. A digest of the protocol:
as §1

The mark [4] stands for this setting: Homo sapiens, MDA-MB-231, read-out: IC50.

Among the data in ChEMBL document CHEMBL4145645, “Bioactive Phenolic Components from the Twigs of Atalantia buxifolia” (J Nat Prod, 2018) are IC50, selectivity ratio and EC50 values, retold here.

The structures appear in SMILES notation.

As to `COC(=O)c1cccc(O)c1OC` [METHYL 3-HYDROXY-2-METHOXYBENZOATE], the half-inhibitory concentration (IC50) in the data set on A549, in the data set on HepG2 and with MDA-MB-231 (setting [4]) was more than 20 µg/mL each time.
Turning to `CC(C)=CCc1c2c(c3c(c1O)c(=O)c1ccccc1n3C)C=CC(C)(C)O2`, the IC50 with A549, in the data set with HepG2 and in the data set on MDA-MB-231 (setting [4]) was more than 20 µg/mL in each case.
For `CC1(C)C=Cc2c(cc(O)c3c(=O)cc(-c4ccc(O)cc4)oc23)O1` [ATALANTOFLAVONE], the IC50 with A549, in the data set with HepG2 and in the data set with MDA-MB-231 (setting [4]) was more than 20 µg/mL throughout.
Turning to `C=C(C)C(O)CC/C(C)=C/COc1ccc2ccc(=O)oc2c1` (configuration not stated), the half-maximal inhibitory concentration (IC50) with A549, in the data set with HepG2 and in the data set on MDA-MB-231 (setting [4]) was more than 20 µg/mL each time.
Take `COc1cc(O)c2c(=O)c3cccc(O)c3n(C)c2c1CC=C(C)C` [GLYCOCITRINE I]: the IC50 with A549, in the data set on HepG2 and in the data set with MDA-MB-231 (setting [4]) was more than 20 µg/mL each time.
In the case of `CC(C)=CCc1c2c(c3[nH]c4ccccc4c(=O)c3c1O)C=CC(C)(C)O2` [SEVERIFOLINE], the IC50 in the data set on A549, with HepG2 and in the data set with MDA-MB-231 (setting [4]) was more than 20 µg/mL in each case.
On to `C=CC(C)(C)c1cc2ccc(O)cc2oc1=O`, for which the concentration for half-maximal inhibition (IC50) in the data set with A549, with HepG2 and in the data set with MDA-MB-231 (setting [4]) was more than 20 µg/mL throughout.
In the case of `COc1cc2c(c3[nH]c4ccccc4c(=O)c13)C=CC(C)(C)O2`, the IC50 with A549, with HepG2 and with MDA-MB-231 (setting [4]) was more than 20 µg/mL throughout.
Regarding `COc1cccc2c(=O)c3c(O)cc4c(c3n(C)c12)C=CC(C)(C)O4`, the IC50 with A549, with HepG2 and in the data set with MDA-MB-231 (setting [4]) was more than 20 µg/mL each time.
`C/C(=C\COc1ccc2ccc(=O)oc2c1)C/C=C/C(C)(C)O`: the IC50 in the data set with A549, with HepG2 and in the data set on MDA-MB-231 (setting [4]) was more than 20 µg/mL each time.
On to `CC1(C)CC[C@]2(C)CC[C@H]3[C@]4(C)CC[C@H]5C(C)(C)C(=O)CC[C@]5(C)[C@H]4CC[C@@]3(C)[C@@H]2C1`, for which the 50% inhibitory concentration (IC50) in the data set with A549, with HepG2 and in the data set with MDA-MB-231 (setting [4]) was more than 20 µg/mL in each case.
As for `CC(C)=CCc1c2c(c3c(c1O)c(=O)c1cccc(O)c1n3C)C=CC(C)(C)O2`, the selectivity ratio in data set [1] was 6.3. For the same compound, the IC50 in the data set with A549 was more than 20 µg/mL; with Neutrophil [2], 3.7 µM; in the data set with HepG2, more than 20 µg/mL; with Neutrophil [3] it was more than 10000 nM; with MDA-MB-231 (setting [4]) it was more than 20 µg/mL. The compound further came in with an EC50 in the data set on dengue virus type 2 of 5.3 µM.
`CC1(C)C=Cc2c(cc(O)c3c(=O)c4cccc(O)c4[nH]c23)O1` [ATOLAPHYLLIDINE]: the values for the IC50 with A549, in the data set with HepG2 and in the data set with MDA-MB-231 (mda-mb-231) were 7.8 µM, 7.3 µM and “Not Active”, respectively.
For the compound `CC(C)=CCc1c2c(c3[nH]c4c(O)cccc4c(=O)c3c1O)C=CC(C)(C)O2` [ATALAPHYLLININE], the values for the 50% inhibitory concentration (IC50) in the data set on A549, in the data set with HepG2 and in the data set with MDA-MB-231 (mda-mb-231) were 7.8 µM, 6.5 µM and “Not Active”, respectively.
For the compound `CO/N=C/C(=O)c1ccc(O)cc1`, the IC50 in the data set on A549 was more than 20 µg/mL; in the data set on Neutrophil [2] it was more than 10 µM; in the data set on HepG2 it was more than 20 µg/mL; in the data set with Neutrophil [3] it was 4800 nM; in the data set on MDA-MB-231 (setting [4]) it was more than 20 µg/mL.
Take `COc1c2ccoc2cc2oc(=O)ccc12` [BERGAPTEN]: the IC50 with A549, with HepG2 and in the data set with MDA-MB-231 (setting [4]) was more than 20 µg/mL each time.
For `COc1cccc2c1C(=O)c1c(O)c3c(c(O)c1C2=O)C[C@@](O)(C(=O)CO)C[C@@H]3O[C@H]1C[C@H](N)[C@H](O)[C@H](C)O1` [DOXORUBICIN], the concentration for half-maximal inhibition (IC50) in the data set with A549 is 0.6 µM.
Regarding `O=c1cc(N2CCOCC2)oc2c(-c3ccccc3)cccc12` [LY-294002], the IC50 with Neutrophil [2] came to 5.1 µM; with Neutrophil [3], 2100 nM.
Take `CC(C)=CCOc1ccc(C(=O)/C=N/O)cc1`: the IC50 in the data set on A549, in the data set with HepG2 and in the data set on MDA-MB-231 (setting [4]) was more than 20 µg/mL each time.
As to `CC(C)=CCOc1c2occc2cc2ccc(=O)oc12` [PENTOSALEN], the IC50 in the data set with A549 is more than 20 µg/mL; in the data set with Neutrophil [2] it was more than 10 µM; in the data set on HepG2 it was more than 20 µg/mL; in the data set with Neutrophil [3], 200 nM; in the data set on MDA-MB-231 (setting [4]), more than 20 µg/mL.
Turning to `CC(C)=CCOc1c2ccoc2cc2oc(=O)ccc12` [ISOIMPERATORIN], the IC50 is more than 20 µg/mL in the data set on A549; more than 10 µM in the data set on Neutrophil [2]; more than 20 µg/mL in the data set on HepG2; 2600 nM in the data set with Neutrophil [3]; more than 20 µg/mL in the data set on MDA-MB-231 (setting [4]).
Turning to `CO/N=C/C(=O)c1ccc(OC/C=C(\C)C(=O)OC)cc1`, the IC50 with A549, with HepG2 and in the data set on MDA-MB-231 (setting [4]) was more than 20 µg/mL each time.
Turning to `COC(=O)/C=C/c1ccc(O)c(OC)c1`, the concentration for half-maximal inhibition (IC50) in the data set with A549, with HepG2 and in the data set on MDA-MB-231 (setting [4]) was more than 20 µg/mL in each case.
As to `COC(=O)/C(C)=C/COc1ccc(C(=O)OC)cc1`, the IC50 with A549, in the data set on HepG2 and with MDA-MB-231 (setting [4]) was more than 20 µg/mL in each case.
Turning to `COC(=O)c1ccc(O)cc1` [METHYLPARABEN], the IC50 in the data set with A549, in the data set on HepG2 and in the data set with MDA-MB-231 (setting [4]) was more than 20 µg/mL in each case.
Take `C/C(=C\COc1ccc2ccc(=O)oc2c1)C/C=C/C(C)(C)OO`: the IC50 with A549, in the data set on HepG2 and with MDA-MB-231 (setting [4]) was more than 20 µg/mL in each case.
As for `CC(C)=CCc1c(O)c(CC=C(C)C)c2c(c1O)c(=O)c1cccc(O)c1n2C`, the IC50 with A549, with HepG2 and in the data set on MDA-MB-231 (setting [4]) was more than 20 µg/mL throughout.
Take `CC1(C)C=Cc2c(ccc3ccc(=O)oc23)O1` [SESALIN]: the half-maximal inhibitory concentration (IC50) in the data set on A549 is more than 20 µg/mL; with Neutrophil [2] it was more than 10 µM; in the data set on HepG2 it was more than 20 µg/mL; in the data set on Neutrophil [3] it was 4700 nM; with MDA-MB-231 (setting [4]), more than 20 µg/mL.
For the compound `C=C(C)C(CC/C(C)=C/COc1ccc2ccc(=O)oc2c1)OO` (configuration not stated), the 50% inhibitory concentration (IC50) in the data set with A549, with HepG2 and with MDA-MB-231 (setting [4]) was more than 20 µg/mL throughout.
As to `COC1=CC(=O)c2cc(C)ccc2C1=O`, the half-inhibitory concentration (IC50) with A549, in the data set with HepG2 and in the data set with MDA-MB-231 (setting [4]) was more than 20 µg/mL in each case.
On to `CO/N=C/C(=O)c1ccc(O/C=C/[C@H](C)C(=O)OC)cc1`, for which the IC50 in the data set with A549, in the data set on HepG2 and in the data set with MDA-MB-231 (setting [4]) was more than 20 µg/mL each time.
